Tested on: Fibroblast
Experiment: Multiplex assay against human fibroblast
Format: toxicity, cell-based
How it was run: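 Live cells carried four stains from seeding: Hoechst33342, BioTracker Green Microtubule Cytoskeleton Dye, MitoTracker Red and Annexin V Alexa Fluor 680. They were imaged on a CQ1 microscope at 37°C and 5% CO2 after compound addition. Using CellPathfinder machine-learning gating, cells were split into Hoechst high-intensity objects or normal cells, normal cells into healthy, pyknosed or fragmented nuclei, and pyknosed cells into mitotic or apoptotic; tubulin, mitochondrial-mass and membrane-permeability phenotypes are per cents of healthy-nucleus cells.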

[1] = 12 h, 1 µM, compound concentration 1 uM, replicate 1
[2] = 12 h, 1 µM, compound concentration 1 uM, replicate 2
[3] = 12 h, 10 µM, compound concentration 10 uM, replicate 1
[4] = 12 h, 10 µM, compound concentration 10 uM, replicate 2
[5] = 24 h, 1 µM, compound concentration 1 uM, replicate 1
[6] = 24 h, 1 µM, compound concentration 1 uM, replicate 2
[7] = 24 h, 10 µM, compound concentration 10 uM, replicate 1
[8] = 24 h, 10 µM, compound concentration 10 uM, replicate 2
[9] = 48 h, 1 µM, compound concentration 1 uM, replicate 1
[10] = 48 h, 1 µM, compound concentration 1 uM, replicate 2
[11] = 48 h, 10 µM, compound concentration 10 uM, replicate 1
[12] = 48 h, 10 µM, compound concentration 10 uM, replicate 2

## N#Cc1c(N)nc(SCc2csc(-c3ccc(Cl)cc3)n2)c(C#N)c1-c1ccc(OCCO)cc1 [CAPADENOSON]
[1]
  Population Apoptotic (%): 43%
  Population Fragmented Nuclei (%): 8%
  Population Healthy Nuclei (%): 80%
  Population Hoechst High Intensity Objects (%): 2%
  Population Membrane Permeable-Phenotype (%): 0%
  Population Mitochondria Different-Phenotype (%): 10%
  Population Mitotic Cells (%): 56%
  Population Normal (%): 97%
  Population Pyknosed Nuclei (%): 11%
  Population Tubulin-Different-Phenotype (%): 38%
  Total Cell Count: 139
[2]
  Population Apoptotic (%): 27%
  Population Fragmented Nuclei (%): 30%
  Population Healthy Nuclei (%): 43%
  Population Hoechst High Intensity Objects (%): 1%
  Population Membrane Permeable-Phenotype (%): 5%
  Population Mitochondria Different-Phenotype (%): 11%
  Population Mitotic Cells (%): 72%
  Population Normal (%): 98%
  Population Pyknosed Nuclei (%): 25%
  Population Tubulin-Different-Phenotype (%): 55%
  Total Cell Count: 157
[3]
  Population Apoptotic (%): 31%
  Population Fragmented Nuclei (%): 23%
  Population Healthy Nuclei (%): 50%
  Population Hoechst High Intensity Objects (%): 1%
  Population Membrane Permeable-Phenotype (%): 0%
  Population Mitochondria Different-Phenotype (%): 10%
  Population Mitotic Cells (%): 68%
  Population Normal (%): 98%
  Population Pyknosed Nuclei (%): 25%
  Population Tubulin-Different-Phenotype (%): 80%
  Total Cell Count: 172
[4]
  Population Apoptotic (%): 41%
  Population Fragmented Nuclei (%): 41%
  Population Healthy Nuclei (%): 29%
  Population Hoechst High Intensity Objects (%): 8%
  Population Membrane Permeable-Phenotype (%): 20%
  Population Mitochondria Different-Phenotype (%): 14%
  Population Mitotic Cells (%): 58%
  Population Normal (%): 91%
  Population Pyknosed Nuclei (%): 29%
  Population Tubulin-Different-Phenotype (%): 97%
  Total Cell Count: 128
[5]
  Population Apoptotic (%): 72%
  Population Fragmented Nuclei (%): 11%
  Population Healthy Nuclei (%): 80%
  Population Hoechst High Intensity Objects (%): 1%
  Population Membrane Permeable-Phenotype (%): 0%
  Population Mitochondria Different-Phenotype (%): 5%
  Population Mitotic Cells (%): 27%
  Population Normal (%): 98%
  Population Pyknosed Nuclei (%): 8%
  Population Tubulin-Different-Phenotype (%): 34%
  Total Cell Count: 139
[6]
  Population Apoptotic (%): 48%
  Population Fragmented Nuclei (%): 35%
  Population Healthy Nuclei (%): 44%
  Population Hoechst High Intensity Objects (%): 4%
  Population Membrane Permeable-Phenotype (%): 6%
  Population Mitochondria Different-Phenotype (%): 20%
  Population Mitotic Cells (%): 51%
  Population Normal (%): 95%
  Population Pyknosed Nuclei (%): 20%
  Population Tubulin-Different-Phenotype (%): 71%
  Total Cell Count: 148
[7]
  Population Apoptotic (%): 38%
  Population Fragmented Nuclei (%): 26%
  Population Healthy Nuclei (%): 52%
  Population Hoechst High Intensity Objects (%): 2%
  Population Membrane Permeable-Phenotype (%): 0%
  Population Mitochondria Different-Phenotype (%): 26%
  Population Mitotic Cells (%): 61%
  Population Normal (%): 97%
  Population Pyknosed Nuclei (%): 20%
  Population Tubulin-Different-Phenotype (%): 67%
  Total Cell Count: 179
[8]
  Population Apoptotic (%): 41%
  Population Fragmented Nuclei (%): 43%
  Population Healthy Nuclei (%): 28%
  Population Hoechst High Intensity Objects (%): 6%
  Population Membrane Permeable-Phenotype (%): 17%
  Population Mitochondria Different-Phenotype (%): 25%
  Population Mitotic Cells (%): 58%
  Population Normal (%): 93%
  Population Pyknosed Nuclei (%): 27%
  Population Tubulin-Different-Phenotype (%): 94%
  Total Cell Count: 131
[9]
  Population Apoptotic (%): 88%
  Population Fragmented Nuclei (%): 16%
  Population Healthy Nuclei (%): 77%
  Population Hoechst High Intensity Objects (%): 2%
  Population Membrane Permeable-Phenotype (%): 0%
  Population Mitochondria Different-Phenotype (%): 7%
  Population Mitotic Cells (%): 11%
  Population Normal (%): 97%
  Population Pyknosed Nuclei (%): 6%
  Population Tubulin-Different-Phenotype (%): 37%
  Total Cell Count: 147
[10]
  Population Apoptotic (%): 69%
  Population Fragmented Nuclei (%): 38%
  Population Healthy Nuclei (%): 43%
  Population Membrane Permeable-Phenotype (%): 6%
  Population Mitochondria Different-Phenotype (%): 12%
  Population Mitotic Cells (%): 30%
  Population Pyknosed Nuclei (%): 17%
  Population Tubulin-Different-Phenotype (%): 60%
  Total Cell Count: 151
[11]
  Population Apoptotic (%): 81%
  Population Fragmented Nuclei (%): 32%
  Population Healthy Nuclei (%): 53%
  Population Hoechst High Intensity Objects (%): 2%
  Population Membrane Permeable-Phenotype (%): 0%
  Population Mitochondria Different-Phenotype (%): 32%
  Population Mitotic Cells (%): 18%
  Population Normal (%): 97%
  Population Pyknosed Nuclei (%): 14%
  Population Tubulin-Different-Phenotype (%): 78%
  Total Cell Count: 187
[12]
  Population Apoptotic (%): 36%
  Population Fragmented Nuclei (%): 57%
  Population Healthy Nuclei (%): 29%
  Population Hoechst High Intensity Objects (%): 0%
  Population Membrane Permeable-Phenotype (%): 11%
  Population Mitochondria Different-Phenotype (%): 30%
  Population Mitotic Cells (%): 63%
  Population Normal (%): 100%
  Population Pyknosed Nuclei (%): 13%
  Population Tubulin-Different-Phenotype (%): 95%
  Total Cell Count: 142
